Measurements taken from ChEMBL document CHEMBL4219253, “Positive Modulators of the N-Methyl-d-aspartate Receptor: Structure-Activity Relationship Study of Steroidal 3-Hemiesters” (J Med Chem, 2018).

What was measured:
[1] = target: Glutamate NMDA receptor; Grin1/Grin2a (Rattus norvegicus, UniProt P35439+Q00959); assay: Positive allosteric modulation of recombinant rat GluN1alpha/GluN2A receptor expressed in HEK293 cells assessed as potentiation of glutamate-induced current response at holding potential -60mV by whole cell voltage clamp method; format: cell-based
Summary of the method: (§1)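 HEK293 cells transfected with GluN1-1a, GluN2A, 2B, 2C or 2D and GFP cDNA. Whole-cell voltage clamp at -60 mV, 21–25 °C, series resistance <10 MΩ compensated 80–90%. Compound co-applied with 1 µM glutamate by fast multibarrel perfusion. DMSO 1% in all solutions. […] At least four cells per point.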

[2] = target: T1, Glutamate NMDA receptor; Grin1/Grin2a (Rattus norvegicus) (UniProt P35439+Q00959); assay: Positive allosteric modulation of recombinant rat GluN1alpha/GluN2A receptor expressed in HEK293 cells assessed as potentiation of glutamate-induced current response at 30 uM at holding potential -60mV by whole cell voltage clamp method relative to control; format: cell-based; summary of the method: as §1
[3] = target: T2, Glutamate NMDA receptor; Grin1/Grin2b (Rattus norvegicus) (UniProt P35439+Q00960); assay: Positive allosteric modulation of recombinant rat GluN1alpha/GluN2B receptor expressed in HEK293 cells assessed as potentiation of glutamate-induced current response at 1 to 100 uM at holding potential -60mV by whole cell voltage clamp method relative to control; format: cell-based
Summary of the method: (§2)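 HEK293 cells transfected with GluN1-1a, the GluN2 subunit and GFP. Whole-cell voltage clamp at -60 mV, series resistance <10 MΩ, 80-90% compensation, room temperature (21–25 °C). Compound is co-applied with 1 µM glutamate by multibarrel fast perfusion (exchange ~10 ms). DMSO is held at 1% in all test and control solutions. Readout is % potentiation of the glutamate-evoked current.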

[4] = target: T3, Glutamate NMDA receptor; Grin1/Grin2c (Rattus norvegicus) (UniProt P35439+Q00961); assay: Positive allosteric modulation of recombinant rat GluN1alpha/GluN2C receptor expressed in HEK293 cells assessed as potentiation of glutamate-induced current response at 1 to 30 uM at holding potential -60mV by whole cell voltage clamp method relative to control; format: cell-based; summary of the method: as §1
[5] = target: T2, Glutamate NMDA receptor; Grin1/Grin2b (Rattus norvegicus); assay: Positive allosteric modulation of recombinant rat GluN1alpha/GluN2B receptor expressed in HEK293 cells assessed as potentiation of glutamate-induced current response at 1 to 30 uM at holding potential -60mV by whole cell voltage clamp method relative to control; format: cell-based; summary of the method: as §1
[6] = target: T2, Glutamate NMDA receptor; Grin1/Grin2b (Rattus norvegicus); assay: Positive allosteric modulation of recombinant rat GluN1alpha/GluN2B receptor expressed in HEK293 cells assessed as potentiation of glutamate-induced current response at 30 uM at holding potential -60mV cotreated with 1 mM glutamate by whole cell voltage clamp method relative to control; format: cell-based
Summary of the method: (§3)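 HEK293 cells expressing GluN1-1a/GluN2B, whole-cell voltage clamp at -60 mV, 21–25 °C. Compound at 30 µM was given in one of three ways: co-applied with 1 µM glutamate, co-applied with 1 mM glutamate, or pre-applied before 1 mM glutamate. Delivery by fast perfusion, DMSO 1% throughout. Potentiation relative to the control glutamate response.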

[7] = species: Rattus norvegicus; assay: Positive allosteric modulation of GABAR in rat hippocampal neuron assessed as potentiation of GABA-induced current response at 30 uM in presence of cyclothiazide by whole cell voltage clamp method relative to control
[8] = target: Glutamate NMDA receptor; Grin1/Grin2c (Rattus norvegicus, UniProt P35439+Q00961); assay: Positive allosteric modulation of recombinant rat GluN1alpha/GluN2C receptor expressed in HEK293 cells assessed as potentiation of glutamate-induced current response at holding potential -60mV by whole cell voltage clamp method; format: cell-based; summary of the method: as §1
[9] = target: Glutamate NMDA receptor (Rattus norvegicus) (UniProt P35439+Q00959+Q00960+Q00961+Q62645+Q8VHN2+Q9R1M7); assay: Positive allosteric modulation of NMDAR in rat hippocampal neuron assessed as potentiation of NMDA-induced current response at 30 uM by whole cell voltage clamp method relative to control
Summary of the method: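 Native NMDARs in cultured hippocampal neurons, whole-cell voltage clamp at -60 mV, 21–25 °C. Bath also held 10 µM CNQX, 10 µM bicuculline, 0.5 µM TTX. Compound co-applied with 1 µM glutamate by fast perfusion (~10 ms exchange). DMSO 1% throughout. Potentiation relative to control glutamate response.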

[10] = target: T2, Glutamate NMDA receptor; Grin1/Grin2b (Rattus norvegicus); assay: Positive allosteric modulation of recombinant rat GluN1alpha/GluN2B receptor expressed in HEK293 cells assessed as potentiation of glutamate-induced current response at 30 uM at holding potential -60mV pretreated with cells followed by 1 mM glutamate addition by whole cell voltage clamp method relative to control; format: cell-based; summary of the method: as §3
[11] = target: T1, Glutamate NMDA receptor; Grin1/Grin2a (Rattus norvegicus); assay: Positive allosteric modulation of recombinant rat GluN1alpha/GluN2A receptor expressed in HEK293 cells assessed as potentiation of glutamate-induced current response at 1 to 30 uM at holding potential -60mV by whole cell voltage clamp method relative to control; format: cell-based; summary of the method: as §1
[12] = target: T2, Glutamate NMDA receptor; Grin1/Grin2b (Rattus norvegicus); assay: Positive allosteric modulation of recombinant rat GluN1alpha/GluN2B receptor expressed in HEK293 cells assessed as potentiation of glutamate-induced current response at 100 uM at holding potential -60mV by whole cell voltage clamp method relative to control; format: cell-based; summary of the method: as §2
[13] = species: Rattus norvegicus; assay: Positive allosteric modulation of AMPAR in rat hippocampal neuron assessed as potentiation of AMPA-induced current response at 30 uM in presence of cyclothiazide by whole cell voltage clamp method relative to control
Summary of the method: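 Cultured hippocampal neurons, whole-cell voltage clamp at -60 mV, room temperature (21–25 °C). AMPAR current evoked by 5 µM AMPA; bath also held 10 µM cyclothiazide, 50 µM D-AP5, 10 µM bicuculline, 0.5 µM TTX. Compound co-applied by fast multibarrel perfusion. DMSO 1% in all test and control solutions. Effect expressed relative to control response.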

[14] = target: T2, Glutamate NMDA receptor; Grin1/Grin2b (Rattus norvegicus); assay: Positive allosteric modulation of recombinant rat GluN1alpha/GluN2B receptor expressed in HEK293 cells assessed as potentiation of glutamate-induced current response at 30 uM at holding potential -60mV cotreated with 1 uM glutamate by whole cell voltage clamp method relative to control; format: cell-based; summary of the method: as §3
[15] = target: Glutamate NMDA receptor; Grin1/Grin2b (Rattus norvegicus, UniProt P35439+Q00960); assay: Positive allosteric modulation of recombinant rat GluN1alpha/GluN2B receptor expressed in HEK293 cells assessed as potentiation of glutamate-induced current response at holding potential -60mV by whole cell voltage clamp method; format: cell-based
Summary of the method: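 HEK293 cells transfected with GluN1-1a, GluN2A, 2B, 2C or 2D and GFP cDNA. Whole-cell voltage clamp at -60 mV, 21–25 °C, series resistance <10 MΩ compensated 80–90%. Compound co-applied with 1 µM glutamate by fast multibarrel perfusion. DMSO 1% in all solutions. At least four cells per point.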

[16] = target: Ionotropic glutamate receptor NMDA 1/2D (Rattus norvegicus, UniProt P35439+Q62645); assay: Positive allosteric modulation of recombinant rat GluN1alpha/GluN2D receptor expressed in HEK293 cells assessed as potentiation of glutamate-induced current response at holding potential -60mV by whole cell voltage clamp method; format: cell-based; summary of the method: as §1
[17] = target: T2, Glutamate NMDA receptor; Grin1/Grin2b (Rattus norvegicus); assay: Positive allosteric modulation of recombinant rat GluN1alpha/GluN2B receptor expressed in HEK293 cells assessed as potentiation of glutamate-induced current response at 30 uM at holding potential -60mV by whole cell voltage clamp method relative to control; format: cell-based; summary of the method: as §1
[18] = target: T3, Glutamate NMDA receptor; Grin1/Grin2c (Rattus norvegicus); assay: Positive allosteric modulation of recombinant rat GluN1alpha/GluN2C receptor expressed in HEK293 cells assessed as potentiation of glutamate-induced current response at 30 uM at holding potential -60mV by whole cell voltage clamp method relative to control; format: cell-based; summary of the method: as §1
[19] = target: T4, Ionotropic glutamate receptor NMDA 1/2D (Rattus norvegicus) (UniProt P35439+Q62645); assay: Positive allosteric modulation of recombinant rat GluN1alpha/GluN2D receptor expressed in HEK293 cells assessed as potentiation of glutamate-induced current response at 1 to 30 uM at holding potential -60mV by whole cell voltage clamp method relative to control; format: cell-based; summary of the method: as §1
[20] = target: T4, Ionotropic glutamate receptor NMDA 1/2D (Rattus norvegicus); assay: Positive allosteric modulation of recombinant rat GluN1alpha/GluN2D receptor expressed in HEK293 cells assessed as potentiation of glutamate-induced current response at 30 uM at holding potential -60mV by whole cell voltage clamp method relative to control; format: cell-based; summary of the method: as §1

CC(=O)[C@H]1CC[C@H]2[C@@H]3CC=C4C[C@@H](OC(=O)CCCCC(=O)O)CC[C@]4(C)[C@H]3CC[C@]12C
EC50 [1]: 8.9 µM
Activity [2]: 192%
Emax [3]: 151%
Emax [4]: 145%
Emax [5]: 157%
Activity [6]: 75%
Activity [7]: -90%
EC50 [8]: 10.4 µM
Activity [9]: 138%
Activity [10]: 134%
Emax [11]: 203%
Activity [12]: 614%
Activity [13]: -7%
Activity [14]: 136%
EC50 [15]: 8.5 to 9.1 µM
EC50 [16]: 13 µM
Activity [17]: 137%
Activity [18]: 118%
Emax [19]: 115%
Activity [20]: 88%
